Measurements published in ChEMBL document CHEMBL1154152, “Synthesis of some novel bioactive 4-oxy/thio substituted-1H-pyrazol-5(4H)-ones via efficient cross-Claisen condensation” (2009).
Converted amounts (≈) assume the structure as drawn.

What was measured:
Type in all cases: functional
[1] = tested on: Trichophyton mentagrophytes; experiment: Antifungal activity against Trichophyton mentagrophytes after 3 to 4 days by serial plate dilution method
Talaromyces marneffei [2] = experiment: Antifungal activity against Penicillium marneffei after 3 to 4 days by serial plate dilution method
Procedure, shortened: (§1)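 Sabouraud's agar made from peptone, D-glucose and agar, pH 5.7, and lawned with a fungal spore suspension in normal saline. Wells cut with an agar punch received 10–50 mg/ml test compound in DMSO; DMSO-only control plates. Triplicate plates kept at 37 °C for 3–4 days.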

Staphylococcus aureus = experiment: Antibacterial activity against Staphylococcus aureus ATCC 25923 after 24 hrs by disk diffusion method; conditions: for MIC: Staphylococcus aureus, ATCC 25923, 24 h
Procedure, shortened: (§2)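 Discs with each concentration, in triplicate, on nutrient agar seeded with fresh bacteria. Incubated 37 °C for 24 h, with solvent and growth controls. Zones of inhibition and MIC recorded.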

Escherichia coli = experiment: Antibacterial activity against Escherichia coli ATTC 25922 after 24 hrs by disk diffusion method; conditions: for MIC: Escherichia coli, ATTC 25922, 24 h; procedure, shortened: as §2
Pseudomonas aeruginosa = experiment: Antibacterial activity against Pseudomonas aeruginosa ATTC 27853 after 24 hrs by disk diffusion method; conditions: for MIC: Pseudomonas aeruginosa, ATTC 27853, 24 h; procedure, shortened: as §2
Klebsiella sp. = experiment: Antibacterial activity against Klebsiella sp. after 24 hrs by disk diffusion method; conditions: for MIC: Klebsiella sp., 24 h; procedure, shortened: as §2
[3] = tested on: Trichophyton mentagrophytes; experiment: Antifungal activity against Trichophyton mentagrophytes at 10 to 50 ug/ml after 3 to 4 days by serial plate dilution method
Talaromyces marneffei [4] = experiment: Antifungal activity against Penicillium marneffei at 10 to 50 ug/ml after 3 to 4 days by serial plate dilution method
Aspergillus flavus [5] = experiment: Antifungal activity against Aspergillus flavus at 10 to 50 ug/ml after 3 to 4 days by serial plate dilution method
Aspergillus flavus [6] = experiment: Antifungal activity against Aspergillus flavus after 3 to 4 days by serial plate dilution method; procedure, shortened: as §1
Aspergillus fumigatus [7] = experiment: Antifungal activity against Aspergillus fumigatus at 10 to 50 ug/ml after 3 to 4 days by serial plate dilution method
Aspergillus fumigatus [8] = experiment: Antifungal activity against Aspergillus fumigatus after 3 to 4 days by serial plate dilution method

SMILES | MIC [1] | MIC (Talaromyces marneffei [2]) | inhibition zone (IZ) (Staphylococcus aureus) | MIC (Staphylococcus aureus) | inhibition zone (IZ) (Escherichia coli) | MIC (Escherichia coli) | inhibition zone (IZ) (Pseudomonas aeruginosa) | MIC (Pseudomonas aeruginosa) | inhibition zone (IZ) (Klebsiella sp.) | MIC (Klebsiella sp.) | inhibition zone (IZ) [3] | inhibition zone (IZ) (Talaromyces marneffei [4]) | inhibition zone (IZ) (Aspergillus flavus [5]) | MIC (Aspergillus flavus [6]) | inhibition zone (IZ) (Aspergillus fumigatus [7]) | MIC (Aspergillus fumigatus [8])
COCC1=NNC(=O)C1Oc1ccccc1 (centres undefined) | 6.25 µg/mL (≈ 28.4 µM) | 6.25 µg/mL (≈ 28.4 µM) | 17 mm | 6.25 µg/mL (≈ 28.4 µM) | 12 mm | 25 µg/mL (≈ 114 µM) | 17 mm | 6.25 µg/mL (≈ 28.4 µM) | 20 mm | 6.25 µg/mL (≈ 28.4 µM) | 17 mm | 17 mm | 18 mm | 6.25 µg/mL (≈ 28.4 µM) | 20 mm | 6.25 µg/mL (≈ 28.4 µM)
CC(C)CC1=NN(c2ccc(F)cc2)C(=O)C1Sc1ccccc1 (centres undefined) | 6.25 µg/mL (≈ 18.3 µM) | 6.25 µg/mL (≈ 18.3 µM) | 19 mm | 6.25 µg/mL (≈ 18.3 µM) | 13 mm | 25 µg/mL (≈ 73 µM) | 20 mm | 6.25 µg/mL (≈ 18.3 µM) | 19 mm | 6.25 µg/mL (≈ 18.3 µM) | 18 mm | 19 mm | 20 mm | 6.25 µg/mL (≈ 18.3 µM) | 19 mm | 6.25 µg/mL (≈ 18.3 µM)
COc1ccc(OC2C(=O)NN=C2C)cc1 (centres undefined) | 50 µg/mL (≈ 227 µM) | 50 µg/mL (≈ 227 µM) | 19 mm | 6.25 µg/mL (≈ 28.4 µM) | 11 mm | 25 µg/mL (≈ 114 µM) | <10 mm | 50 µg/mL (≈ 227 µM) | <10 mm | 50 µg/mL (≈ 227 µM) | <10 mm | <10 mm | <10 mm | 50 µg/mL (≈ 227 µM) | <10 mm | 50 µg/mL (≈ 227 µM)
CC(C)(C)C1=NNC(=O)C1Oc1ccccc1 (centres undefined) | 6.25 µg/mL (≈ 26.9 µM) | 6.25 µg/mL (≈ 26.9 µM) | 16 mm | 6.25 µg/mL (≈ 26.9 µM) | 18 mm | 6.25 µg/mL (≈ 26.9 µM) | 20 mm | 6.25 µg/mL (≈ 26.9 µM) | 18 mm | 6.25 µg/mL (≈ 26.9 µM) | 19 mm | 21 mm | 16 mm | 6.25 µg/mL (≈ 26.9 µM) | 18 mm | 6.25 µg/mL (≈ 26.9 µM)
CCC1=NNC(=O)C1Oc1ccccc1 (centres undefined) | 6.25 µg/mL (≈ 30.6 µM) | 6.25 µg/mL (≈ 30.6 µM) | 19 mm | 6.25 µg/mL (≈ 30.6 µM) | 18 mm | 6.25 µg/mL (≈ 30.6 µM) | 20 mm | 6.25 µg/mL (≈ 30.6 µM) | 16 mm | 6.25 µg/mL (≈ 30.6 µM) | 16 mm | 18 mm | 21 mm | 6.25 µg/mL (≈ 30.6 µM) | 17 mm | 6.25 µg/mL (≈ 30.6 µM)
CC1=NNC(=O)C1Sc1ccccc1 (centres undefined) | 6.25 µg/mL (≈ 30.3 µM) | 6.25 µg/mL (≈ 30.3 µM) | 18 mm | 6.25 µg/mL (≈ 30.3 µM) | 13 mm | 25 µg/mL (≈ 121 µM) | 19 mm | 6.25 µg/mL (≈ 30.3 µM) | 16 mm | 6.25 µg/mL (≈ 30.3 µM) | 18 mm | 21 mm | 16 mm | 6.25 µg/mL (≈ 30.3 µM) | 17 mm | 6.25 µg/mL (≈ 30.3 µM)
CC(C)CC1=NNC(=O)C1Sc1ccccc1 (centres undefined) | 6.25 µg/mL (≈ 25.2 µM) | 6.25 µg/mL (≈ 25.2 µM) | 19 mm | 6.25 µg/mL (≈ 25.2 µM) | 21 mm | 6.25 µg/mL (≈ 25.2 µM) | 18 mm | 6.25 µg/mL (≈ 25.2 µM) | 21 mm | 6.25 µg/mL (≈ 25.2 µM) | 21 mm | 18 mm | 18 mm | 6.25 µg/mL (≈ 25.2 µM) | 18 mm | 6.25 µg/mL (≈ 25.2 µM)
CC(C)C1=NNC(=O)C1Sc1ccccc1 (centres undefined) | 6.25 µg/mL (≈ 26.7 µM) | 6.25 µg/mL (≈ 26.7 µM) | 20 mm | 6.25 µg/mL (≈ 26.7 µM) | 18 mm | 6.25 µg/mL (≈ 26.7 µM) | 17 mm | 6.25 µg/mL (≈ 26.7 µM) | 16 mm | 6.25 µg/mL (≈ 26.7 µM) | 16 mm | 19 mm | 18 mm | 6.25 µg/mL (≈ 26.7 µM) | 20 mm | 6.25 µg/mL (≈ 26.7 µM)
CC1=NNC(=O)C1OCc1cccc(Br)c1 (centres undefined) | 6.25 µg/mL (≈ 22.1 µM) | 6.25 µg/mL (≈ 22.1 µM) | 21 mm | 6.25 µg/mL (≈ 22.1 µM) | 11 mm | 25 µg/mL (≈ 88.3 µM) | 18 mm | 6.25 µg/mL (≈ 22.1 µM) | 19 mm | 6.25 µg/mL (≈ 22.1 µM) | 20 mm | 18 mm | 19 mm | 6.25 µg/mL (≈ 22.1 µM) | 18 mm | 6.25 µg/mL (≈ 22.1 µM)
